Hits are enriched below; roughly 3.3% of the tested compounds scored in any of these assays.
PRMT1 inh: PRMT1 methyltransferase inhibitors, primary screen, biochemical, fluorescence polarization | hit rate 1.3% among 370,000 | AID 652257, 2013 | recombinant PRMT1, activity-based probe fluorescence polarization | Protein arginine N-methyltransferase 1 (Homo sapiens), Q99873 | inhibition, % at 2.79 µM;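 active = inhibition above about 21% made by adding two undisclosed values, limit read from the data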
UHRF1 binding: UHRF1 methylated DNA binding inhibitors, primary screen, counter-screen for MBD2 inhibitor project, biochemical, TR-FRET, human UHRF1, single concentration; hit rate 0.75% among 370,000; UHRF1 binding to methylated oligo; inhibition, % at 4.4 µM; E3 ubiquitin-protein ligase UHRF1 (Homo sapiens), Q96T88; in the data active = inhibition above about 21%;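 also: UHRF1 SRA domain binding a hemimethylated CpG hairpin DNA probe; 0% = median of test compound wells and 100% = reference inhibitor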
Target sequence (Q96T88 whole entry, looked up, the tested form may be a part): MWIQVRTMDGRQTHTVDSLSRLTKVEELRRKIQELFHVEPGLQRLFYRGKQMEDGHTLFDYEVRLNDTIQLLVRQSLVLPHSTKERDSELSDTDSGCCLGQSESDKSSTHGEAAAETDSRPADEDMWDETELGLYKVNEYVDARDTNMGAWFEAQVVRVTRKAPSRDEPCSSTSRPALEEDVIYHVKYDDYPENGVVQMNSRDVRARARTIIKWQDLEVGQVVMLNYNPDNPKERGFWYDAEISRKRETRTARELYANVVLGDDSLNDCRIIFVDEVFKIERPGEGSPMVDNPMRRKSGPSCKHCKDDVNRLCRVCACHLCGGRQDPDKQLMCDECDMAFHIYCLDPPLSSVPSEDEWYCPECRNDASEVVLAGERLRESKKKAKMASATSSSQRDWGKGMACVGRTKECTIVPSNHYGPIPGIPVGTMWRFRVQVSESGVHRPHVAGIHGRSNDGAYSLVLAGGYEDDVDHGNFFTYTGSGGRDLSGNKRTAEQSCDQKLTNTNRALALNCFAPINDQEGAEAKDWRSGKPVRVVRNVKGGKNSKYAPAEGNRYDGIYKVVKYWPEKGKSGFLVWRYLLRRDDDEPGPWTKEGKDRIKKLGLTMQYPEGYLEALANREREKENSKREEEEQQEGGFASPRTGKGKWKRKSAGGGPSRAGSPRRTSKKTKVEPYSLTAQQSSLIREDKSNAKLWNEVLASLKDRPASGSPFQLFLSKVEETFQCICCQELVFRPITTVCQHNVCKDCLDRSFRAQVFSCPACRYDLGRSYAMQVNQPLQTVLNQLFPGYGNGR
TDP2 absorb: human TDP2 enzyme inhibitors, primary screen, biochemical, epi absorbance, recombinant enzyme; T5PNP hydrolysis, p-nitrophenol absorbance 415 nm; inhibition, % at 12.8 µM; hit rate 0.34% among 370,000; Tyrosyl-DNA phosphodiesterase 2 (Homo sapiens), O95551;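 active = inhibition above the mean of all tested compounds plus 3 SD, set per campaign, cut at about 25% in these data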;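 also: 0% = DMSO with enzyme and 100% = buffer with substrate but no TDP2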
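Incubation: 2 h at 37 °C; Test system: recombinant human TDP2; Quantity: enzyme 120 nM; Read-out basis: percent inhibition; Medium: 50 mM Tris-HCl pH 7.5 with Mg2+, KCl, DTT, BSA; Repeats: single replicate; Compound: 12.8 µM single point, 1% DMSO; Signal: epi absorbance; Reagent: 5 mM T5PNP chromogenic substrate; Benchmarks: no-enzyme high, DMSO-plus-enzyme low.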
MBD2 inh: inhibitors of MBD2 binding to methylated DNA, primary screen, biochemical, TR-FRET, DNA-binding domain, human | Methyl-CpG-binding domain protein 2 (Homo sapiens), Q9UBB5 | MBD2 binding to methylated oligonucleotide | inhibition, % at 4.4 µM | hit rate 0.31% among 370,000; in the data active = inhibition above about 13%
LEDGF integ inh: blockers of LEDGF/p75-dependent integrase strand transfer – biochemical, TR-FRET, high throughput, primary screen | HIV-1 integrase (with human LEDGF/p75) | TR-FRET IN-LEDGF/p75 DNA integration, Eu/Cy5 | inhibition, % at 3.7 µM | hit rate 0.64% among 370,000 | AID 743269, 2014;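 active = inhibition above the screen-wide mean plus 3 SD, cut at about 13% in these data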;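 also: signal is the Cy5 over europium emission ratio at 671 and 618 nm; 0% = plate median of compound wells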
SIAE inh: human SIAE inhibitors, primary screen, biochemical, fluorescence polarization, FP-Rh probe, 1536-well HTS | SIAE FP-Rh probe binding | inhibition, % at 9.66 µM | hit rate 0.69% among 370,000 | AID 1053197, 2014;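 active = inhibition above a cutoff: mean of compounds within the control limits plus 3 SD of those, cut at about 17% in these data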;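 also: 0% = plate median of compound wells and 100% = probe without SIAE protein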
IN multimer act: HIV-1 IN multimer formation enhancers, counter-screen for LEDGF/p75 integration inhibitor project, biochemical, TR-FRET; AID 1053131, 2014; shares compounds with LEDGF integ inh; activation, % at 7.7 µM; TR-FRET HIV-1 integrase multimerization; hit rate 17% among 2,000; in the data active = activation above about 8.9%
TRFRET interf: TR-FRET optical interference artefacts, confirmation, artefact control for LEDGF/p75-dependent integration inhibitor project, biochemical, HIV-1 IN multimerization; shares compounds with LEDGF integ inh; TR-FRET optical interference counterscreen; inhibition, % at 7.7 µM; 2,000 tested, under 10 active; AID 1053135, 2014;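 active = inhibition above the mean over all tested compounds plus 3 SD, which no compound reached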;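 also: 0% = integrase with antibodies and DMSO and 100% = antibodies without integrase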
IN-LEDGF confirm: inhibitors of HIV-1 IN-LEDGF/p75 DNA integration, confirmation, biochemical, TR-FRET | shares compounds with LEDGF integ inh | TR-FRET LEDGF/p75-dependent HIV-1 integration | inhibition, % at 3.7 µM | hit rate 36% among 2,000; in the data active = inhibition above about 14%
Numbers without * were called inactive; x = no result given.

SMILES	PRMT1 inh	UHRF1 binding	TDP2 absorb	MBD2 inh	LEDGF integ inh	SIAE inh	IN multimer act	TRFRET interf	IN-LEDGF confirm
O=C(Nc1ccccc1N1CCCCC1)c1ccc(OC(F)F)cc1	3	2	5	-2	36*	-6	1	-4	4
Brc1cnc2nc(SC/C=C/c3ccccc3)[nH]c2c1	-2	1	-3	0	37*	-5	6	-29	4
Cc1ccc(-n2nc3c(c2NC(=O)c2ccc(Br)o2)CSC3)c(C)c1	10	-2	-3	-2	15*	-53	0	-1	49*
COc1cc(COC(=O)c2cnc(C)cn2)c(OC)cc1Br	-4	0	14	-1	37*	3	3	-16	4
CCC(=O)Nc1ccc2c(c1)C(=O)N(C)[C@@H]1CC[C@@H](CC(=O)NCCN3CCCCC3)O[C@H]1CO2	3	4	0	1	0	-4	x	x	x
C[C@@H]1COc2cc(N3CCC[C@H]3CO)ccc2S(=O)(=O)N1	-3	-1	-4	-3	3	2	x	x	x
Cc1cc(C)nc(NS(=O)(=O)c2ccc(NC(=O)c3ccc(S(=O)(=O)N4CC(C)OC(C)C4)cc3)cc2)n1 (stereo not drawn)	2	7	-1	8	-3	-11	x	x	x
C(#CC1=CCCCC1)CNCC1CC1	-1	-3	0	-1	4	-2	x	x	x
C/C(=C\C(=O)c1ccc(F)cc1)Nc1ccc(N2CCOCC2)cc1	5	1	21	-3	23*	8	2	-9	-4
Cc1ccc(NC(=O)OC2CC3CC2[C@H]2CCCCN2C3)cc1C (stereo partly drawn)	-5	-2	11	1	1	3	x	x	x
O=C1CC(c2ccc(O)c(O)c2)Oc2cc(O)cc(O)c21 (stereo not drawn)	-4	1	2	0	13*	8	3	-13	23*
Cc1nn(-c2cc(C(F)(F)F)ccc2Cl)c2nc(C(F)(F)F)[nH]c(=O)c12	1	6	-7	4	83*	3	0	1	1
CCNc1nc2c(c(=O)[nH]c(=O)n2C)n1CCCc1ccccc1	2	-2	-3	-2	6	0	x	x	x
Cc1ccn(CCC(=O)N2CCCC(N3CCN(c4ccccc4C)CC3)C2)n1 (stereo not drawn)	-5	-1	3	4	58*	0	-1	4	0
COc1ccccc1COC(=O)N/C=C/c1ccco1	8	6	-7	1	14*	4	-1	4	17*
CCCCNC(=O)NS(=O)(=O)c1ccc(NC(=O)CSc2ncnc3scc(-c4ccc(C)cc4)c23)cc1	-1	-3	3	6	3	-17	x	x	x
COc1ccc(OC)c(C2CC(=O)N3CN(c4ccc(C)c(Cl)c4)CSC3=C2C#N)c1 (stereo not drawn)	10	-1	-4	-2	-1	4	x	x	x
COC(=O)Cc1c([C@H](C)[C@@H](OC)c2ccccc2Br)nnn1Cc1ccccc1	0	1	1	1	-4	3	x	x	x
C=CCN1[C@@H](C)[C@@H](c2ccccc2)Oc2c(Cl)cccc2S1(=O)=O	-4	1	-5	-4	3	-3	x	x	x
CCN(CC)C(=O)[C@H]1C[C@H](CC(=O)NCCc2ccccn2)C(=O)N2CCc3c([nH]c4cc(-c5ccco5)ccc34)[C@]12C	2	0	-2	-3	65*	4	0	-1	-5
CCOC(=O)c1ccc(N2C(=O)CC(Nc3ccc(CCO)cc3)C2=O)cc1 (stereo not drawn)	0	1	-8	1	-2	1	x	x	x
CC1=CC(C)(C)NC(=S)N1c1ccc(C)cc1	1	7	5	1	21*	5	-2	8	4
Cc1cc(C)n(CCc2nc(-c3cc4ccccc4o3)cs2)n1	2	-2	2	-5	0	0	x	x	x
C/C=C/c1ccc([C@@H]2[C@H](CO)N(S(C)(=O)=O)[C@H]2CN(C)C(=O)CC)cc1	-1	2	4	5	-2	10	x	x	x
CCC[C@H]1[C@H](N)CC[C@@]23CCCN2C(=O)CCC[C@@H]13	2	1	-8	-1	4	3	x	x	x
SMILES	PRMT1 inh	UHRF1 binding	TDP2 absorb	MBD2 inh	LEDGF integ inh	SIAE inh	IN multimer act	TRFRET interf	IN-LEDGF confirm
COC(=O)c1cc(S(=O)(=O)N2CCCC2)c(Cl)cc1Cl	-4	-4	-1	-1	61*	10	0	1	-8
N#CC1=C(N)Oc2cc(N)ccc2C1c1cccc(F)c1 (stereo not drawn)	12	-2	3	-3	15*	7	0	0	-6
COc1ccccc1-n1c(SCC(=O)O)nc2c(sc(=S)n2-c2ccccc2C)c1=O	0	8	-3	2	-3	-6	x	x	x
CC(COc1ccccc1C#N)CN1CCC(C(O)(c2ccccc2)c2ccccc2)CC1 (stereo not drawn)	-1	-1	-3	-3	-1	-2	x	x	x
CC(=O)N1CCN(c2ccc(N)cc2)CC1	18	14	24	5	26*	9	0	0	-1
COc1cccc(Nc2nc(C(N)CC(C)C)cs2)n1 (stereo not drawn)	0	-1	0	0	14*	-1	-1	3	5
CC(C)Cc1nc(SCC(=O)Nc2nnc(CC(C)C)s2)n[nH]1	0	3	-3	2	14*	0	-1	5	3
